According to ChEMBL document CHEMBL1158040, “Biological activities and 3D QSAR studies of a series of Delisea pulchra (cf. fimbriata) derived natural products” (J Nat Prod, 2006):
Converted amounts (≈) assume the structure as drawn. The source made the active and inactive calls. The calls are words filed in the database; no cut-off is given here.

Columns and labels:
[1] = target: Human immunodeficiency virus type 1 reverse transcriptase (Human immunodeficiency virus 1) (UniProt Q72547); assay: Inhibition of HIV1 RT at 200 uM
How it was run: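 HIV-1 reverse transcriptase inhibition was measured in an ELISA-based system.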

[2] = system: Monocyte; assay: Inhibition of IL1 biosynthesis in human monocytes; format: functional, cell-based
[3] = system: KB; assay: Cytotoxicity against human KB cells; format: functional; conditions: read-out: ED50 (the source's name)
[4] = system: Mycobacterium avium; assay: Antimycobacterial activity against Mycobacterium avium at 128 uM; format: functional, organism-based
[5] = system: KB; assay: Cytotoxicity against vinblastine-resistant human KB cells; format: functional; conditions: read-out: ED50 (the source's name)
How it was run: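 The vinblastine-resistant KB-V1 line was tested both with and without added vinblastine in the cultured tumour-cell cytotoxicity panel. Results are reported as ED50.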

[6] = system: ZR-75-1; assay: Cytotoxicity against human ZR-75-1 cells; format: functional; conditions: read-out: ED50 (the source's name)
[7] = system: Escherichia coli; assay: Antimicrobial activity against Escherichia coli at 5 ug; format: functional, organism-based
How it was run: (§1)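 Direct bioautography: each compound is spotted onto TLC plates and the solvent evaporated. The test organism is then grown directly on the plate. Growth inhibition is scored at the spot as active (+) or very active (++). Where a number is given, it is the radius in mm of the inhibition zone around the spot.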

[8] = system: Penicillium oxalicum; assay: Antimicrobial activity against Penicillium oxalicum at 1 ug; format: functional; conditions: for zone of inhibition at 1 µg/disc: read-out: IZ; how it was run: as §1
[9] = system: LNCaP; assay: Cytotoxicity against human LNCAP cells; format: functional; conditions: read-out: ED50 (the source's name)
[10] = system: Lu1; assay: Cytotoxicity against human Lu1 cells; format: functional; conditions: read-out: ED50 (the source's name)
[11] = system: Mycobacterium tuberculosis; assay: Antimycobacterial activity against Mycobacterium tuberculosis at 128 uM; format: functional, organism-based
[12] = system: Monocyte; assay: Inhibition of LPS-stimulated IL1 production in human monocytes; format: functional, cell-based
[13] = system: Micrococcus luteus; assay: Antimicrobial activity against Micrococcus luteus at 10 ug; format: functional, organism-based; how it was run: as §1
[14] = system: KB; assay: Cytotoxicity against vinblastine-sensitive human KB cells; format: functional; conditions: read-out: ED50 (the source's name)
[15] = system: Micrococcus luteus; assay: Antimicrobial activity against Micrococcus luteus at 5 ug; format: functional, organism-based; how it was run: as §1
[16] = system: Escherichia coli; assay: Antimicrobial activity against Escherichia coli at 1 ug; format: functional, organism-based; how it was run: as §1
[17] = system: Bacillus subtilis; assay: Antimicrobial activity against Bacillus subtilis at 5 ug; format: functional, organism-based; how it was run: as §1
[18] = system: Bacillus subtilis; assay: Antimicrobial activity against Bacillus subtilis at 10 ug; format: functional, organism-based; how it was run: as §1
[19] = system: Plasmodium falciparum; assay: Antimalarial activity against chloroquine-sensitive Plasmodium falciparum D6 at 10 ug/ml; format: functional
[20] = system: Penicillium oxalicum; assay: Antimicrobial activity against Penicillium oxalicum at 5 ug; format: functional; conditions: for zone of inhibition at 5 µg/disc: read-out: IZ; how it was run: as §1
[21] = system: Escherichia coli; assay: Antimicrobial activity against Escherichia coli at 10 ug; format: functional, organism-based; how it was run: as §1
[22] = system: Penicillium oxalicum; assay: Antimicrobial activity against Penicillium oxalicum at 10 ug; format: functional; conditions: for zone of inhibition at 10 µg/disc: read-out: IZ; how it was run: as §1
[23] = system: Penicillium oxalicum; assay: Antimicrobial activity against Penicillium oxalicum at 0.1 ug; format: functional; conditions: for zone of inhibition at 0.1 µg/disc: read-out: IZ; how it was run: as §1
[24] = system: Bacillus subtilis; assay: Antimicrobial activity against Bacillus subtilis at 0.1 ug; format: functional, organism-based; how it was run: as §1
[25] = system: Penicillium oxalicum; assay: Antimicrobial activity against Penicillium oxalicum at 0.01 ug; format: functional; how it was run: as §1
[26] = system: Micrococcus luteus; assay: Antimicrobial activity against Micrococcus luteus at 1 ug; format: functional, organism-based; how it was run: as §1
[27] = Inhibition of PKC
[28] = system: Bacillus subtilis; assay: Antimicrobial activity against Bacillus subtilis at 1 ug; format: functional, organism-based; how it was run: as §1
[29] = Inhibition of TK assessed as residual activity at 200 ug/ml
How it was run: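 The enzyme was tyrosine kinase p56lck, with test compounds at 200 μg/mL. The read-out is the remaining enzyme activity.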

[30] = system: Micrococcus luteus; assay: Antimicrobial activity against Micrococcus luteus at 0.1 ug; format: functional, organism-based; how it was run: as §1
[31] = system: Penicillium oxalicum; assay: Antimicrobial activity against Penicillium oxalicum at 1.6 ug; format: functional; conditions: read-out: IZ; how it was run: as §1
[32] = system: Penicillium oxalicum; assay: Antimicrobial activity against Penicillium oxalicum at 0.8 ug; format: functional; conditions: read-out: IZ; how it was run: as §1
[33] = system: Escherichia coli; assay: Antimicrobial activity against Escherichia coli at 0.1 ug; format: functional, organism-based; how it was run: as §1
[34] = Cytotoxicity against human BCA1 cells; format: functional; conditions: read-out: ED50 (the source's name)
[35] = system: A-431; assay: Cytotoxicity against human A431 cells; format: functional; conditions: read-out: ED50 (the source's name)
[36] = Cytotoxicity against human Col1 cells; format: functional; conditions: read-out: ED50 (the source's name)
[37] = system: P388; assay: Cytotoxicity against mouse P388 cells; format: functional; conditions: read-out: ED50 (the source's name)
[38] = system: HT-1080; assay: Cytotoxicity against human HT1080 cells; format: functional; conditions: read-out: ED50 (the source's name)
[39] = Cytotoxicity against human MEL-2 cells; format: functional; conditions: MEL2, read-out: ED50 (the source's name)
[40] = Cytotoxicity against human U373 cells; format: functional, U-373MG ATCC; conditions: U373 MG, read-out: ED50 (the source's name)

SMILES	Activity [1]	IC50 [2]	EC50 [3]	IC50 [4]	EC50 [5]	EC50 [6]	Activity [7]	zone of inhibition at 1 µg/disc [8]	EC50 [9]	EC50 [10]	Activity [13]	EC50 [14]	Activity [15]	Activity [16]	Activity [17]	Activity [18]	Activity [19]	Activity [21]	Activity [26]	Activity [28]	also measured
CCC[C@@H](O)C1=C(Br)/C(=C/Br)OC1=O	inactive	1500 nM	0.4 µg/mL (≈ 1.23 µM)	350000 nM	0.1 µg/mL (≈ 0.307 µM)	< 0.1 µg/mL	Active	20 mm	0.2 µg/mL (≈ 0.614 µM)	0.3 µg/mL (≈ 0.92 µM)	Active	3.4 µg/mL (≈ 10.4 µM)	Active	Active	Active	Active	>50%	Active	Active	Active	Activity [11]: inactive; IC50 [12]: 600 nM; zone of inhibition at 5 µg/disc [20]: 26 mm; zone of inhibition at 10 µg/disc [22]: 27 mm; zone of inhibition at 0.1 µg/disc [23]: 6 mm; Activity [24]: Active; Activity [25]: inactive; IC50 [27]: 76000 nM; Activity [29]: 3.4%; Activity [30]: inactive
Clc1ccc(COC(Cn2ccnc2)c2ccc(Cl)cc2Cl)c(Cl)c1 (stereo not drawn) [MICONAZOLE]																					zone of inhibition at 1.6 µg/disc [31]: 5 mm; zone of inhibition at 0.8 µg/disc [32]: 3 mm
CCC[C@@H](OC(C)=O)C1=C(Br)[C@@](CI)(OC)OC1=O	inactive		2.4 µg/mL (≈ 5.37 µM)	350000 nM	7.1 µg/mL (≈ 15.9 µM)	7.9 µg/mL (≈ 17.7 µM)	inactive		12.9 µg/mL (≈ 28.9 µM)	> 20 µg/mL	Active	4.1 µg/mL (≈ 9.17 µM)	Active	inactive	inactive	inactive	>50%	inactive	inactive	inactive	Activity [8]: inactive; Activity [33]: inactive; Activity [11]: inactive; Activity [20]: inactive; Activity [22]: inactive; Activity [23]: inactive; Activity [24]: inactive; Activity [30]: inactive
CCCCC1=C(Br)C(=C(Br)Br)OC1=O		3000 nM	> 20 µg/mL		> 20 µg/mL	8.6 µg/mL (≈ 22.1 µM)	Active	8 mm	9.3 µg/mL (≈ 23.9 µM)		Active	> 20 µg/mL	Active	inactive	Active	Active	>50%	Active	inactive	inactive	EC50 [34]: 6.4 µg/mL (≈ 16.5 µM); Activity [33]: inactive; EC50 [35]: 10.5 µg/mL (≈ 27 µM); IC50 [12]: 1800 nM; EC50 [36]: 12.4 µg/mL (≈ 31.9 µM); EC50 [37]: > 5 µg/mL; zone of inhibition at 5 µg/disc [20]: 13 mm; EC50 [38]: > 20 µg/mL; zone of inhibition at 10 µg/disc [22]: 11 mm; zone of inhibition at 0.1 µg/disc [23]: 1 mm; Activity [25]: inactive; EC50 [39]: 4.2 µg/mL (≈ 10.8 µM); EC50 [40]: > 20 µg/mL; IC50 [27]: ≥ 200000 nM
CCC[C@@H](OC(C)=O)C1=C(Br)/C(=C/Br)OC1=O	inactive	3000 nM	0.8 µg/mL (≈ 2.17 µM)	350000 nM	1 µg/mL (≈ 2.72 µM)	1.6 µg/mL (≈ 4.35 µM)	inactive	11 mm	0.5 µg/mL (≈ 1.36 µM)	1.7 µg/mL (≈ 4.62 µM)	Active	2.1 µg/mL (≈ 5.71 µM)	Active	inactive	Active	Active	>50%	Active	Active	Active	Activity [33]: inactive; Activity [11]: inactive; IC50 [12]: 1300 nM; zone of inhibition at 5 µg/disc [20]: 15 mm; zone of inhibition at 10 µg/disc [22]: 16 mm; zone of inhibition at 0.1 µg/disc [23]: 7 mm; Activity [25]: inactive; IC50 [27]: 67000 nM; Activity [30]: inactive
